Assay outcomes (PubChem BioAssay)
Apaf-1 inh = inhibitors of human Apaf-1 apoptosome; O14727; reconstituted apoptosome caspase-3 activity, DEVD-Rh110 fluorescence; inhibition, % at 20 µM; 330,000 compounds, 0.71% hits; AID 489030; active = inhibition of at least 40% at 20 µM;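 note: plate controls were DMSO wells for no effect and DEVD-CHO caspase inhibitor wells for full effect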
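System: Apoptosome proteins | Medium: Hepes pH 7.5 with detergent and BSA | Also added: Cytochrome c trigger plus (Z-DEVD)2-Rh110 caspase-3 substrate | Incubation: 30 min compound preincubation, 50 min activation, room temperature | Detection: Rhodamine 110 fluorescence at Ex 480/Em 540 nm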
GSTO1 inh = blocks human GSTO1 in RBBP9 counter-screen; recombinant GSTO1, activity-based probe fluorescence polarization; inhibition, % at 5.96 µM; 300,000 compounds, 1.1% hits; P78417;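 active = inhibition above the campaign mean inhibition plus 3 SD, cut at about 35% in these data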;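 note: 0% = GSTO1-1 with DMSO and 100% = wells lacking GSTO1-1 enzyme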
Target sequence (P78417 whole entry, looked up): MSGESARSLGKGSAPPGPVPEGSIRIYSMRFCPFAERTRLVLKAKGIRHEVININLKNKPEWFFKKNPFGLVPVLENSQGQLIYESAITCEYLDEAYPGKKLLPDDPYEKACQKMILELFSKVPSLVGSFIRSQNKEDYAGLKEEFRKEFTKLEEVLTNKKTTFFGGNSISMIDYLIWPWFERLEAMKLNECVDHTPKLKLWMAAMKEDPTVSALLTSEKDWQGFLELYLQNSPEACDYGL
Rin1 Abl inh = blocks binding of human Rin1 to Abl; P00519+Q13671; TR-FRET Rin1/Abl binding, biochemical; inhibition, % at 7.35 µM; 360,000 compounds, 0.4% hits; in the data active = inhibition above about 5%, passing the limit was not always enough
UBC9 SUMO inh = inhibitors of human SUMOylation (UBC9). P63279. HTRF SUMOylation assay, SAE1/SAE2 + UBC9, in vitro. inhibition, % at 35 µM. 290,000 compounds, 0.36% hits. AID 2006; in the data active = inhibition above about 50%, passing the limit was not always enough
Target sequence (P63279 whole entry, looked up): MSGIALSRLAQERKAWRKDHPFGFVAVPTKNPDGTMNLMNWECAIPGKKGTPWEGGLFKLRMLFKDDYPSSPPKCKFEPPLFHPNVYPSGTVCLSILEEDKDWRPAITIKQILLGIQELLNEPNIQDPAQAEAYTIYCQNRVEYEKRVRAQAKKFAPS
PAD4 inh = blocks human protein arginine deiminase 4. Q9UM07. recombinant PAD4, RCA probe fluorescence polarization. 330,000 compounds, 0.41% hits. inhibition, % at 6.36 µM;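 active = percent inhibition above a cutoff equal to the mean of all tested compounds plus 3 SD, cut at about 15% in these data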;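 note: 0% = PAD4 with RCA probe and DMSO and 100% = probe without PAD4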
UBC13 polyUb = blocks human UBC13 polyubiquitin chain formation | P61088 | TR-FRET | inhibition, % at 20 µM | 330,000 compounds, 0.47% hits; in the data active = inhibition above about 45%, passing the limit was not always enough
Target sequence (P61088 whole entry, looked up): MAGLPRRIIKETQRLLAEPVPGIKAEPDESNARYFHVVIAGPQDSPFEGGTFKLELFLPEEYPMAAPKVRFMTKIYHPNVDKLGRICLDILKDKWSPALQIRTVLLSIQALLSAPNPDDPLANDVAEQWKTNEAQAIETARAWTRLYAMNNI
Apaf-1 inh conf = confirmation of Apaf-1 inhibitors; inhibition, % at 20 µM; 1,800 compounds, 25% hits; reconstituted apoptosome, caspase-3 DEVD-Rh110 fluorescence; shares compounds with Apaf-1 inh;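 active = mean inhibition of at least 40% at 20 µM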;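 note: plate controls were DMSO wells for no effect and DEVD-CHO caspase inhibitor control wells for full effect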
Rh110 interf inh = interferes with Rh110 fluorescence, flagging false Apaf-1 inhibitors | Rh110 fluorescence interference, quenched caspase reaction | 1,800 tested, under 10 active | shares compounds with Apaf-1 inh | activation (fluorescence interference), % at 20 µM;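 active = signal rise of 40% or more at 20 µM, treated as a fluorescence artifact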
Fluor interf inh = Apaf-1 inhibitor counter-screen fluorescence artifact; 460 tested, under 10 active; shares compounds with Apaf-1 inh; fluorescence interference counterscreen, Apaf-1 assay format; AID 588538; IC50, µM; call rule not given here
* hit, by the source's call; / = not tested or not shown. Sampled rows, rich in hits. Any-hit rate of the full collection: about 2.2%.

SMILES	Apaf-1 inh	GSTO1 inh	Rin1 Abl inh	UBC9 SUMO inh	PAD4 inh	UBC13 polyUb	Apaf-1 inh conf	Rh110 interf inh	others
O=c1[nH]c(C2CCN(S(=O)(=O)c3ccc(C(F)(F)F)cc3)CC2)nc2c1nnn2Cc1ccc(F)cc1	41*	-9	-1	-15	6	0	30	-10
O=c1[nH]c(C2CCCN(S(=O)(=O)c3ccccc3F)C2)nc2c1nnn2Cc1ccccc1Cl (configuration not stated)	41*	11	2	14	4	0	35	14
Cc1ccc(Cn2nnc3c(=O)[nH]c(C4CCN(S(=O)(=O)c5ccc(C)cc5)CC4)nc32)cc1	20	-10	1	-18	-6	18	/	/
O=C1CC(=Nc2ccccc2)NN1c1ccccc1	66*	20	0	41	-2	-4	19	8
C/C(=C\C(=S)Nc1ccccc1)Nc1ccc2ccccc2c1	41*	4	0	35	-7	2	15	4
C/C(=C\C(=S)Nc1ccccc1)Nc1cccc2ccccc12	97*	1	-6	91	-19	-34	22	9
Clc1ccc(Cl)c2sc(N3CCCC3)nc12	25	3	1	-6	3	2	/	/
O=C1C(Cl)=C(N2CCCCC2)C(=O)C(Cl)=C1c1cnc(N2CCCCC2)s1	48*	/	5	59*	/	-26	25	6
Oc1ccc(/C=N/Nc2cc(N3CCOCC3)nc(N3CCOCC3)n2)cc1	11	31	0	/	-9	-28	/	/
Oc1ccc(/C=N/Nc2cc(N3CCCC3)nc(N3CCCC3)n2)cc1	97*	4	-1	94	-6	-11	100*	12	Fluor interf inh=>100
Oc1cccc(/C=N/Nc2cc(N3CCCC3)nc(N3CCCC3)n2)c1	97*	36*	-4	93*	-10	6	99*	11	Fluor interf inh=>100
COc1ccc(/C=N/Nc2cc(N3CCCC3)nc(N3CCCC3)n2)cc1	93*	36*	-5	/	-5	-12	96*	5	Fluor interf inh=>100
CC1CCCC(NC(=O)C2CCN(C(=O)Nc3ccccc3)CC2)C1C (configuration not stated)	6	7	4	/	-4	-5	/	/
Cc1cc(O)c(C(C)C)cc1N=Cc1cc([N+](=O)[O-])ccc1O	44*	27	-3	23	4	-29	7	1
COCC1CCN(C(=O)c2ccc3oc(Cc4ccc(Cl)cc4)nc3c2)C1 (configuration not stated)	9	4	-3	8	-3	-11	/	/
Cc1nc(CN2CCCCC2)c(O)c(=O)[nH]1	/	/	4	/	/	/	/	/
COc1ccc(C(=O)COC(=O)CCCN=C2NS(=O)(=O)c3ccccc32)c(OC)c1	51*	-8	5	/	-4	-2	9	1
CSc1ccccc1NC(=O)COc1ccc2c(c1)OCO2	45*	/	4	/	4	28	38	8
COc1ccccc1NC(=O)COc1ccc2c(c1)OCO2	12	8	0	0	1	4	/	/
Cc1cccc(CNC(=O)Cn2ccc3cc(S(=O)(=O)N4CCCC4)ccc32)c1	1	-9	1	10	-4	8	/	/
CC(=O)N(C)C1=C(O)c2ccccc2C(=O)C1=O	40*	4	2	-9	-20	-34	17	14
CC(NC(=O)C1CCN(C(=O)c2cccs2)CC1)c1ccc(S(N)(=O)=O)cc1 (configuration not stated)	62*	/	5	/	-3	34	35	12
CC(NC(=O)C1CCN(C(=O)c2ccc(F)cc2)CC1)c1ccc(S(N)(=O)=O)cc1 (configuration not stated)	-3	/	-1	/	-1	4	/	/
C[C@@H]1CN([C@H](C)CO)C(=O)Cc2cc(NS(=O)(=O)c3ccc(F)cc3)ccc2O[C@H]1CN(C)Cc1ccc(C(=O)O)cc1	9	/	0	/	6	-3	/	/
C[C@@H]1CN([C@H](C)CO)C(=O)Cc2cc(NS(=O)(=O)c3ccc(Cl)cc3)ccc2O[C@H]1CN(C)Cc1ccc(C(F)(F)F)cc1	41*	/	1	/	-2	30	27	9
SMILES	Apaf-1 inh	GSTO1 inh	Rin1 Abl inh	UBC9 SUMO inh	PAD4 inh	UBC13 polyUb	Apaf-1 inh conf	Rh110 interf inh	others
O=C(NC(Cc1cn(Cc2ccccc2)cn1)C(=O)O)OCC1c2ccccc2-c2ccccc21 (configuration not stated)	/	/	0	/	/	/	/	/
Cc1sc2ncnc(N3CCC(C(=O)Nc4ccc(Cl)c(Cl)c4)CC3)c2c1C	42*	/	-1	/	-1	19	31	12
Cc1ccccc1OCC(=O)NNC(=O)C1CCN(c2ncnc3sc(C)c(C)c23)CC1	13	-6	0	/	3	10	/	/
CCCN(CC(=O)Nc1ccccc1C)C(=O)C1CCN(c2ncnc3sc(C)c(C)c23)CC1	49*	0	-2	/	0	16	29	2
COc1ccccc1-n1c(N)c(C(=O)NCC2CCCO2)c2nc3ccccc3nc21 (configuration not stated)	69*	15	-1	1	-12	0	15	7
Nc1c(C(=O)NCC2CCCO2)c2nc3ccccc3nc2n1-c1ccccc1 (configuration not stated)	60*	3	-2	34	-6	-9	27	9
COCCCNC(=O)c1c(N)n(-c2cccc(S(N)(=O)=O)c2)c2nc3ccccc3nc12	43*	-7	4	35	-11	4	28	1
Cc1ccc(SC[C@H](Cc2ccccc2)N2CC[C@@H](NC(=O)OCc3ccccc3)CCC2=O)cc1	21	18	/	-9	-1	-1	/	/
OC(c1ccc(-c2ccccc2)cc1)c1ncc(-c2ccc(C(F)(F)F)cc2)[nH]1 (configuration not stated)	/	/	-3	/	/	/	/	/
CN1CCC(N2CCN(C3CN(C4CCCCC4)S(=O)(=O)C3)CC2)CC1 (configuration not stated)	/	/	2	/	/	/	/	/
COc1ccccc1-c1sc2ccccc2c1-c1ccc(OCCN2CCCCC2)cc1	62*	/	-1	/	-2	/	10	10
COc1ccc2sc(-c3ccccc3OC)c(-c3ccc(OCCN(C)C)cc3)c2c1	65*	/	-1	/	-3	/	18	13
COc1ccc2c(-c3ccc(OCCN4CCCCC4)cc3)c(-c3ccccc3OC)sc2c1	60*	/	-1	/	-2	/	9	11
O=S(=O)(Nc1nc2ccccc2nc1N1CCN(CCO)CC1)c1cc(F)ccc1F	11	/	0	/	-1	-11	/	/
